The target in assay [1] is T1, Peroxisome proliferator-activated receptor gamma (Homo sapiens) (UniProt P37231).
T1 sequence (whole entry): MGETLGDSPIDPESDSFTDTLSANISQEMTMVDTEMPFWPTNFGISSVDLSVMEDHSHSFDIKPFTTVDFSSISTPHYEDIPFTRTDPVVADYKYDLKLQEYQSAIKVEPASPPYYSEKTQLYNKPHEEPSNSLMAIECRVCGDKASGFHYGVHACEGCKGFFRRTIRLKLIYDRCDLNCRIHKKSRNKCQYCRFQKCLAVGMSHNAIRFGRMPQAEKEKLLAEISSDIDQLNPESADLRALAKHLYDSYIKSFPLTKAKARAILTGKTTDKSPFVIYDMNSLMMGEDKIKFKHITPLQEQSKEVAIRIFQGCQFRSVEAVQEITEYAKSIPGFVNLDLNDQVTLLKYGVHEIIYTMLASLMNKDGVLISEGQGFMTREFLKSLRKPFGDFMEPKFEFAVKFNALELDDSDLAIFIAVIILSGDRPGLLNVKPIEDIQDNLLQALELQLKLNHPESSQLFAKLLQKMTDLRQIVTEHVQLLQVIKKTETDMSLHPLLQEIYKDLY
As to the kind of experiment: Agonist activity at human PPAR-gamma expressed in HEK293 cells at 30 uM after 18 hrs by luciferase reporter gene assay relative to control. (In general: Reporter assays use an easily measured gene product as a stand-in for the process of interest.)

For assay [2], the target named is T1, Peroxisome proliferator-activated receptor gamma (Homo sapiens). Kind of assay: Reduction of pioglitazone-mediated human PPAR-gamma activation expressed in HEK293 cells after 18 hrs by luciferase reporter gene assay. In kind it is cell-based. In a few lines:
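Co-treatment assay in human PPARγ/tk-PPREx3-luc/EGFP-transfected HEK-293 cells. Pioglitazone at varied concentrations was applied with or without 30 μM compound for 18 h, with DMSO vehicle at 0.1%. Luciferase was normalized to EGFP fluorescence and expressed as fold over vehicle. Means ± SD of three independent experiments in quadruplicate.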

The target is the same in assay [3]. Kind of assay: Transactivation of human PPAR-gamma expressed in HEK293 cells after 18 hrs by luciferase reporter gene assay relative to control. Type of assay: cell-based. In a few lines:
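HEK-293 cells transiently co-transfected by calcium phosphate with full-length human PPARγ expression plasmid (pSG5-PL-hPPAR-gamma1), tk-PPREx3-luc reporter and EGFP internal control. Cells were reseeded and treated for 18 h, with 0.1% DMSO as vehicle. Luciferase was normalized to EGFP fluorescence and expressed as fold induction over vehicle. Means ± SD of three independent experiments, each in quadruplicate.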

For assay [4] the target is unchanged. As to the kind of experiment: Agonist activity at human PPAR-gamma expressed in HEK293 cells at 30 uM after 18 hrs by luciferase reporter gene assay in presence of T0070907.

Calls of active or inactive are those of the source. The calls are words filed in the database; no cut-off is given here.

As for `COc1cc([C@@H]2Oc3ccc([C@H]4Oc5cc(O)cc(O)c5C(=O)[C@@H]4O)cc3O[C@H]2CO)ccc1O`, the result in assay [1] was inactive. The same measure, in the same setting: to `COc1cc([C@H]2Oc3cc([C@H]4Oc5cc(O)cc(O)c5C(=O)[C@@H]4O)ccc3O[C@@H]2CO)ccc1O` belongs “inactive”. As for `COc1cc([C@@H]2Oc3cc([C@H]4Oc5cc(O)cc(O)c5C(=O)[C@@H]4O)ccc3O[C@H]2CO)ccc1O`, the result in assay [1] was inactive.

Take `COc1cc(C2Oc3c(O)cc([C@H]4Oc5cc(O)cc(O)c5C(=O)[C@@H]4O)cc3C2CO)ccc1O` (stereo not given in full): the result in assay [1] was inactive. Consider `O=C1c2c(O)cc(O)cc2O[C@H](c2ccc(O)c(O)c2)[C@H]1O`, for which the outcome in assay [1] was inactive. Regarding `COc1cc([C@@H]2[C@H]3CO[C@@]4(O)C(=O)[C@@H]2C=C([C@H]2Oc5cc(O)cc(O)c5C(=O)[C@@H]2O)[C@@H]34)ccc1O`, the result in assay [1] was inactive.

Compound `COc1cc([C@H]2Oc3ccc([C@H]4Oc5cc(O)cc(O)c5C(=O)[C@@H]4O)cc3O[C@@H]2CO)ccc1O` showed a fold change (FC) in assay [1] of 2.08. For the same compound, the result in assay [2] was Active. The Activity result in assay [3] is “Dose-dependent effect”. Further, the outcome in assay [4] was inactive.

For the origin of these results see ChEMBL document CHEMBL3232839, “Identification of isosilybin a from milk thistle seeds as an agonist of peroxisome proliferator-activated receptor gamma” (J Nat Prod, 2014).
